Assay results taken from ChEMBL document CHEMBL1126160, “Synthesis and structure-activity relationships of 7-diazabicycloalkylquinolones, including danofloxacin, a new quinolone antibacterial agent for veterinary medicine” (J Med Chem, 1992).
Converted amounts (≈) assume the structure as drawn.

Assays:
Format in all cases: functional
[1] = tested on: Bordetella bronchiseptica; assay: In vitro antibacterial activity against aerobically grown Bordetella bronchiseptica (73A009)
How it was run: (§1)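 Agar dilution MICs. Aerobic strains were tested on brain heart infusion agar and incubated aerobically at 37 °C for 18–20 h.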

[2] = tested on: Escherichia coli; assay: In vitro antibacterial activity against aerobically grown Escherichia coli (51A538); how it was run: as §1
[3] = tested on: Trueperella pyogenes; assay: In vitro antibacterial activity against anaerobically grown Actinomyces pyogenes (14D002)
How it was run: (§2)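 Agar dilution MICs. Anaerobic strains were tested on tryptose agar with 5% bovine blood and incubated 48 h at 39 °C in an anaerobe chamber under N2/CO2/H2 (80:10:10).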

[4] = tested on: Staphylococcus aureus; assay: In vitro antibacterial activity against aerobically grown Staphylococcus aureus (54B004); how it was run: as §1
[5] = tested on: Actinobacillus pleuropneumoniae; assay: In vitro antibacterial activity against anaerobically grown Actinobacillus pleuropneumoniae ([…]); how it was run: as §2
[6] = tested on: Clostridium perfringens; assay: microbe, parasite or virus in culture
[7] = tested on: Salmonella enterica; assay: In vitro antibacterial activity against aerobically grown Salmonella choleraesuis (58B015)
[8] = tested on: Phocaeicola vulgatus; assay: In vitro antibacterial activity against anaerobically grown Bacteroides vulgatus (78D029); how it was run: as §2
[9] = In vitro antibacterial activity against Aerobically grown Pasteurella haemolytica (59B018); conditions: Mannheimia haemolytica; how it was run: as §1
[10] = tested on: Escherichia coli; assay: Escherichia coli DNA cleavage endpoint value which is the minimum amount required (in micro g/mL) to induce detectable cleavage of supercoiled pBR322 substrate to linear form (gyrase); conditions: read-out: MIC
How it was run: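 DNA gyrase A and B subunits were purified from E. coli overproducers. About 2 units of holoenzyme were incubated with pBR322 in Tris-HCl pH 7.5 containing MgCl2, spermidine, DTT, 0.2 mM ATP, BSA and tRNA. Drug was added as 2-fold serial dilutions, and reactions ran for 60 min at 25 °C. Reactions were stopped with SDS and proteinase K, then run on agarose and stained with ethidium. The endpoint was the lowest concentration giving detectable linear DNA.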

[11] = In vitro evaluation for antibacterial activity against anaerobically grown Treponema hyodysenteriae (94A007); conditions: Brachyspira hyodysenteriae
[12] = tested on: Pasteurella multocida; assay: In vitro antibacterial activity against aerobically grown Pasteurella multocida (59A006); how it was run: as §1
[13] = tested on: Escherichia coli; assay: In vivo protective dose was evaluated against Escherichia coli (51A266) in mouse(sc); conditions: read-out: PD50
How it was run: (§3)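 Female CF-1 mice (15 g), groups of 10, challenged ip with 0.5 mL bacterial suspension (P. multocida 59A006 or E. coli 51A266 at 3.0 × 10^8 cfu/mL; S. choleraesuis 58B010 at 8.5 × 10^2 cfu/mL). Drug given sc or po at 30 min, 4 h and 24 h after challenge; survival recorded at 96 h; PD50 by probit analysis.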

[14] = tested on: Pasteurella multocida; assay: In vivo protective dose was evaluated against Pasteurella multocida (59A006) in mouse(sc); conditions: read-out: PD50; how it was run: as §3

Row | SMILES | MIC [1] [µg/mL] | MIC [2] [µg/mL] | MIC [3] [µg/mL] | MIC [4] [µg/mL] | MIC [5] [µg/mL] | MIC [6] [µg/mL] | MIC [7] [µg/mL] | MIC [8] [µg/mL] | MIC [9] [µg/mL] | minimum concentration inducing gyrase-mediated DNA cleavage [10] [µg/mL] | MIC [11] [µg/mL] | MIC [12] [µg/mL] | ED50 [13] [mg/kg] | ED50 [14] [mg/kg]
1 | CCn1cc(C(=O)O)c(=O)c2cc(F)c(N3CCN4CCC3CC4)c(F)c21.Cl.O | 0.78 | 0.2 | > 3.13 | 0.39 | 0.05 | 0.78 | 0.2 | 1.56 | 0.2 | 1.56 | 1.56 | 0.1 |  | 
2 | Cl.O.O=C(O)c1cn(C2CC2)c2cc(N3CCN4CCC3CC4)c(F)cc2c1=O | 0.39 | 0.02 | 1.56 | 0.05 | 0.05 | 0.05 | 0.02 | 0.39 | 0.01 | 0.39 | 0.39 | < 0.002 | 0.09 | 
3 | Cl.O.O=C(O)c1cn(CCF)c2cc(N3CCN4CCC3CC4)c(F)cc2c1=O | 1.56 | 0.2 | > 3.13 | 0.78 | 0.02 | 0.2 | 0.1 | > 3.13 | 0.02 | 0.39 | 1.56 | 0.05 |  | 
4 | Cl.O.O=C(O)c1cn(-c2ccc(F)cc2)c2cc(N3CCN4CCC3CC4)c(F)cc2c1=O | 1.56 | 0.2 | 3.13 | 0.2 | 0.05 | 0.1 | 0.2 | 0.78 | 0.1 | 0.78 | 0.78 | 0.02 |  | 
5 | CCn1cc(C(=O)O)c(=O)c2cc(F)c(N3CCN4CCCC3C4)cc21 (stereo not drawn) | > 1.56 | 0.2 (≈ 0.556 µM) | > 3.13 | 0.39 (≈ 1.09 µM) | 0.05 (≈ 0.139 µM) | 0.39 (≈ 1.09 µM) | 0.2 (≈ 0.556 µM) | 3.13 (≈ 8.71 µM) | 0.1 (≈ 0.278 µM) | 3.12 | 0.39 (≈ 1.09 µM) | 0.02 (≈ 0.0556 µM) | 1.36 | 0.71
6 | CN1C2CC[C@@H]1CCN(c1cc3c(cc1F)c(=O)c(C(=O)O)cn3C1CC1)C2 | > 1.56 | 0.39 (≈ 1.01 µM) | 3.13 (≈ 8.12 µM) | 0.39 (≈ 1.01 µM) | 0.2 (≈ 0.519 µM) | 0.2 (≈ 0.519 µM) | 0.39 (≈ 1.01 µM) | 3.13 (≈ 8.12 µM) | 0.2 (≈ 0.519 µM) | 3.12 | 1.56 (≈ 4.05 µM) | 0.05 (≈ 0.13 µM) |  | 0.43
7 | CN1C2CC[C@@H]1CCN(c1c(F)cc3c(=O)c(C(=O)O)cn(C4CC4)c3c1F)C2 | > 1.56 | 0.1 (≈ 0.248 µM) | 1.56 (≈ 3.87 µM) | 0.2 (≈ 0.496 µM) | 0.1 (≈ 0.248 µM) | 0.39 (≈ 0.967 µM) | 0.1 (≈ 0.248 µM) | 0.78 (≈ 1.93 µM) | 0.1 (≈ 0.248 µM) | 0.39 | > 3.13 | 0.02 (≈ 0.0496 µM) |  | 
8 | CN1[C@@H]2CC[C@H]1CN(c1c(F)cc3c(=O)c(C(=O)O)cn(C4CC4)c3c1F)C2 | 3.13 (≈ 8.04 µM) | 0.2 (≈ 0.514 µM) | 1.56 (≈ 4.01 µM) | 0.39 (≈ 1 µM) | 0.39 (≈ 1 µM) | 0.78 (≈ 2 µM) | 0.39 (≈ 1 µM) | 25 (≈ 64.2 µM) | 0.1 (≈ 0.257 µM) | 0.78 | 0.78 (≈ 2 µM) | 0.1 (≈ 0.257 µM) |  | 
9 | CCn1cc(C(=O)O)c(=O)c2cc(F)c(N3C[C@H]4CC[C@@H](C3)N4C)c(F)c21 | 12.5 (≈ 33.1 µM) | 0.78 (≈ 2.07 µM) | 6.25 (≈ 16.6 µM) | 0.39 (≈ 1.03 µM) | 0.2 (≈ 0.53 µM) | 1.56 (≈ 4.13 µM) | 1.56 (≈ 4.13 µM) | > 25 | 0.39 (≈ 1.03 µM) | 3.12 | 6.25 (≈ 16.6 µM) | 0.2 (≈ 0.53 µM) |  | 
10 | CN1C[C@@H]2C[C@H]1CN2c1c(F)cc2c(=O)c(C(=O)O)cn(-c3ccc(F)cc3F)c2c1Cl | > 1.56 | 0.2 (≈ 0.431 µM) | 3.13 (≈ 6.75 µM) | 0.2 (≈ 0.431 µM) | 0.1 (≈ 0.216 µM) | 0.39 (≈ 0.841 µM) | 0.39 (≈ 0.841 µM) | 0.78 (≈ 1.68 µM) | 0.1 (≈ 0.216 µM) | 3.12 | > 3.13 | 0.01 (≈ 0.0216 µM) |  | 
11 | O=C(O)c1cn(C2CC2)c2cc(N3CCN4CCCC3C4)c(F)cc2c1=O (stereo not drawn) | 0.78 (≈ 2.1 µM) | 0.05 (≈ 0.135 µM) | 3.13 (≈ 8.43 µM) | 0.1 (≈ 0.269 µM) | 0.02 (≈ 0.0538 µM) | 0.2 (≈ 0.538 µM) | 0.05 (≈ 0.135 µM) | 0.78 (≈ 2.1 µM) | 0.02 (≈ 0.0538 µM) | 0.78 | 0.2 (≈ 0.538 µM) | 0.002 (≈ 0.00538 µM) | 0.31 | 0.15
12 | O=C(O)c1cn(-c2ccc(F)cc2)c2cc(N3CCN4CCCC3C4)c(F)cc2c1=O (stereo not drawn) | 1.56 (≈ 3.67 µM) | 0.1 (≈ 0.235 µM) | 3.13 (≈ 7.36 µM) | 0.1 (≈ 0.235 µM) | 0.05 (≈ 0.118 µM) | 0.2 (≈ 0.47 µM) | 0.2 (≈ 0.47 µM) | 0.39 (≈ 0.917 µM) | 0.05 (≈ 0.118 µM) | 0.78 | 0.2 (≈ 0.47 µM) | 0.01 (≈ 0.0235 µM) |  | 
13 | CN1C2CC[C@@H]1CCN(c1cc3c(cc1F)c(=O)c(C(=O)O)cn3-c1ccc(F)cc1)C2 | > 1.56 | 1.56 (≈ 3.55 µM) | > 3.13 | 0.78 (≈ 1.77 µM) | 0.78 (≈ 1.77 µM) | 0.39 (≈ 0.887 µM) | > 1.56 | > 3.13 | 1.56 (≈ 3.55 µM) | 0.19 | 0.13 (≈ 0.296 µM) | 0.2 (≈ 0.455 µM) |  | 
14 | O=C(O)c1cn(C2CC2)c2c(Cl)c(N3C[C@@H]4C[C@H]3CN4)c(F)cc2c1=O | 0.39 (≈ 1.03 µM) | 0.02 (≈ 0.0529 µM) | 0.39 (≈ 1.03 µM) | 0.2 (≈ 0.529 µM) | 0.005 (≈ 0.0132 µM) | 0.1 (≈ 0.265 µM) | 0.02 (≈ 0.0529 µM) | 0.1 (≈ 0.265 µM) | 0.005 (≈ 0.0132 µM) | 0.09 | 1.56 (≈ 4.13 µM) | 0.005 (≈ 0.0132 µM) |  | 
15 | CCn1cc(C(=O)O)c(=O)c2cc(F)c(N3C[C@@H]4C[C@H]3CN4)cc21 | 1.56 (≈ 4.71 µM) | 0.78 (≈ 2.35 µM) | 3.13 (≈ 9.45 µM) | > 1.56 | 0.39 (≈ 1.18 µM) | 0.39 (≈ 1.18 µM) | 0.39 (≈ 1.18 µM) | > 3.13 | 0.39 (≈ 1.18 µM) | 3.12 | 1.56 (≈ 4.71 µM) | 0.2 (≈ 0.604 µM) |  | 
16 | CN1C[C@@H]2C[C@H]1CN2c1cc2c(cc1F)c(=O)c(C(=O)O)cn2-c1ccc(F)cc1 | 1.56 (≈ 3.79 µM) | 0.2 (≈ 0.486 µM) | 3.13 (≈ 7.61 µM) | 0.2 (≈ 0.486 µM) | 0.1 (≈ 0.243 µM) | 0.1 (≈ 0.243 µM) | 0.2 (≈ 0.486 µM) | 1.56 (≈ 3.79 µM) | 0.1 (≈ 0.243 µM) | 1.56 | 0.78 (≈ 1.9 µM) | 0.02 (≈ 0.0486 µM) | 0.94 | 0.29
17 | O=C(O)c1cn(-c2ccc(F)cc2)c2cc(N3C[C@@H]4C[C@H]3CN4)c(F)cc2c1=O | > 1.56 | 0.1 (≈ 0.252 µM) | 3.13 (≈ 7.88 µM) | 0.78 (≈ 1.96 µM) | 0.1 (≈ 0.252 µM) | 0.2 (≈ 0.503 µM) | 0.2 (≈ 0.503 µM) | 3.13 (≈ 7.88 µM) | 0.1 (≈ 0.252 µM) | 1.56 | 1.56 (≈ 3.93 µM) | 0.02 (≈ 0.0503 µM) |  | 
18 | C=Cn1cc(C(=O)O)c(=O)c2cc(F)c(N3CC[C@H]4CCC(C3)N4C)cc21 | 1.56 (≈ 4.2 µM) | 0.78 (≈ 2.1 µM) | > 3.13 | 1.56 (≈ 4.2 µM) | 0.78 (≈ 2.1 µM) | 0.78 (≈ 2.1 µM) | 1.56 (≈ 4.2 µM) | > 3.13 | 1.56 (≈ 4.2 µM) | 6.25 | 3.13 (≈ 8.43 µM) | 0.2 (≈ 0.538 µM) |  | 
19 | C=Cn1cc(C(=O)O)c(=O)c2cc(F)c(N3C[C@H]4CC[C@@H](C3)N4C)cc21 | 12.5 (≈ 35 µM) | 0.78 (≈ 2.18 µM) | 3.13 (≈ 8.76 µM) | 0.2 (≈ 0.56 µM) | 0.2 (≈ 0.56 µM) | 0.78 (≈ 2.18 µM) | 0.78 (≈ 2.18 µM) | 6.25 (≈ 17.5 µM) | 0.39 (≈ 1.09 µM) | 0.39 | 1.56 (≈ 4.37 µM) | 0.1 (≈ 0.28 µM) |  | 
20 | O=C(O)c1cn(-c2ccc(F)cc2F)c2c(F)c(N3C[C@@H]4C[C@H]3CN4)c(F)cc2c1=O | 1.56 (≈ 3.6 µM) | 0.05 (≈ 0.115 µM) | 0.78 (≈ 1.8 µM) | 0.39 (≈ 0.9 µM) | 0.02 (≈ 0.0462 µM) | 0.2 (≈ 0.462 µM) | 0.1 (≈ 0.231 µM) | 1.56 (≈ 3.6 µM) | 0.05 (≈ 0.115 µM) | 0.78 | 3.13 (≈ 7.22 µM) | 0.01 (≈ 0.0231 µM) |  | 
